MDM2 E3 inh: blocks human Mdm2 ubiquitin ligase activity. Q00987. cell-based MDM2 ubiquitination luciferase reporter, 2 h; 0 = plate control, 100 = twice control, blank-subtracted. signal enhancement, % at 5 µM. 210,000 tested, 0.11% active. AID 1230;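 active = signal enhancement of 30% or more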;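 note: luminescence tracks abundance of the self-degrading MDM2-luciferase fusion protein; higher signal means inhibition of MDM2 E3 ligase activity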
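Assay system: stable mammalian line carrying autodegrading MDM2–luciferase fusion reporter; amount: 2000 cells seeded into each well; buffer or medium: DMEM; benchmarks: plate control and blank wells; signal: luciferase luminescence; timing: 2 h compound exposure at 37 °C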
HSF-1 act: increases HSF-1 driven luciferase reporter signal; NIH3T3-HGL HSF-1 luciferase reporter, MG132, 8 h; 100% = twice DMSO control signal; 300,000 tested, 1.7% active; activation, % at 9 µM;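 active = mean replicate activation of at least 50% with a set share of replicates each reaching 50%; inconclusive = only one of those two conditions met; inactive = mean below 50% and too few replicates reaching it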;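 note: 0% = median of the neutral control wells and 100% = twice that signal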
Hsp70 act: transcriptional activators of Hsp70; HeLa Hsp70 promoter luciferase reporter, luminescence; scaled: vehicle 0, proteasome-inhibitor control 100%; activation, % at 10 µM; 200,000 tested, 0.04% active; AID 1203;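 active = activation above the mean across all tested compounds plus 3 SD, cutoff set per campaign, cut at about 5.5% in these data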;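 note: 100% = MG132 at 30 µM as the positive control and 0% = DMSO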
Rad51 HR inh: blocks human Rad51 in homologous recombination | inhibition, % at 10 µM | Q06609 | 200,000 tested, 0.085% active | hRad51 DNA strand exchange, fluorescence dequenching;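 active = inhibition above 40% at the single screening dose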;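 note: 0% = DMSO control wells and 100% = blanks with heterologous ssDNA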
Target sequence (Q06609 whole entry, looked up): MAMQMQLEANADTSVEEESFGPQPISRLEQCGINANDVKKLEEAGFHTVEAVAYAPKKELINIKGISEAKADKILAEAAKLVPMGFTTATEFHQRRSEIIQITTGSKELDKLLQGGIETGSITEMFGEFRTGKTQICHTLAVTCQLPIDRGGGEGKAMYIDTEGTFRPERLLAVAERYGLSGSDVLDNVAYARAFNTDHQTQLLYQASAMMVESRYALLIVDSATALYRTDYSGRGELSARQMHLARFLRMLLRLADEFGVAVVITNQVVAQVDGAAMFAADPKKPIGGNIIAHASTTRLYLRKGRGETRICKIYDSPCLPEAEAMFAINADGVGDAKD
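Test system – preformed human Rad51 ssDNA filaments · Reagent – Donor/quencher-labelled 47-bp dsDNA substrate · Incubation – 37 °C 15-min filament assembly, 30-min compound preincubation, 15-min exchange · Signal – FRET fluorescence dequenching, excitation 485 nm, emission 520 nm · Read-out – percent inhibition from fluorescence, normalised to plate control and blank means · Benchmarks – plate control and blank wells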
HSF1 inhib: HSF1 inhibition; NIH3T3-HGL HSE-luciferase, MG132-induced, luminescence 8 h; hits give low values; activity change, negative = inhibition, % at 7.5 µM (by protocol); 300,000 tested, 0.77% active;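 active = more than half of replicate wells show activity change below -50%, luminescence cut by over half; inconclusive = some wells, but at most half, below -50%; inactive = no replicate well below -50%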;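 note: luciferase reports HSF-1 transcriptional activity via heat shock element; 0% = median of DMSO wells and -100% = zero luminescence signal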
HSV augment: HSV replication enhancement. HSV replication augmentation in cells, fold increase. maximum fold increase. 220,000 tested, 0.005% active; in the data active = maximum fold increase above about 1.5; inconclusive = no clear call, values can overlap the other calls; tested in PC3 cells
* marks the source's active call; other numbers are inactive results; i = inactive; ? = inconclusive; / = not tested or not shown. Only some compounds are listed: those with a hit (about 2.6% of all), similar ones and a draw of the others.

SMILES	MDM2 E3 inh	HSF-1 act	Hsp70 act	Rad51 HR inh	HSF1 inhib	HSV augment
Cc1ccccc1-n1c(=O)cc(N2CCc3ccccc32)[nH]c1=O	-13	-84	0	-69	-79*	i
Cc1ccc(N=c2c([N+](=O)[O-])nn(-c3ccc4c(c3)OCCO4)n2O)cc1F	-6	-84	0	-5	-79*	i
COc1ccc2cc3cc(C(=O)NCCN4CCc5ccccc5C4)sc3nc2c1	9	74*	0	5	48	i
CC(C)[C@H](NC(=O)c1ccco1)C(=O)NCc1ccccc1	/	-18	/	/	-7	/
CCCOC(=O)c1ccc(O)c(OC)c1	45*	-12	0	-6	-1	i
COc1ccc(-c2c(C)nn3c(-c4ccccc4)cc(C)nc23)cc1	-4	-1	0	-1	1	i
Cc1ccc(SCCc2ccc(C)nc2)cc1	-10	2	0	-4	7	i
O=C(O)C1CCCCC1C(=O)NCCc1ccc(F)cc1 (configuration not stated)	7	8	0	1	-10	i
Cc1cccc(C(c2c(C)nn(-c3ccccc3)c2N)c2c(C)nn(-c3ccccc3)c2N)c1	-22	83*	0	5	68	i
Brc1ccc(CSc2nnc3ccccn23)cc1	0	58*	0	2	13	i
Brc1ccc2c(c1)C(c1cccnc1)=NNC(c1cccs1)=N2	-2	64*	0	/	26	i
COc1ccc(C(=O)N2CCN(c3ncnc4c(-c5ccccc5)nsc34)CC2)cc1	-28	7	0	/	-5	/
COc1ccc(O)c(C2=Nc3ccccc3N=C(c3cccs3)C2)c1	-6	-72	0	8	-63*	i
O=C(O)CC(NC(=O)c1cccc(F)c1)c1ccc(OC2CCCC2)cc1 (configuration not stated)	/	-9	/	/	1	/
O=C1C2CC=C(Cl)CC2C(=O)N1CNc1ccccn1 (configuration not stated)	-4	-8	0	/	-8	/
CCC(=O)N1CCN(c2ccccc2NC(=O)c2cccs2)CC1	/	-10	/	/	-3	/
CN(C)c1cccc(C(=O)Nc2cccc(S(=O)(=O)NC3=NCCC3)c2)c1	/	-4	/	/	-11	/
O=C(/C(=C(\[O-])c1ccccc1)[n+]1ccc2ccccc2c1)c1ccc(Cl)cc1	-3	-66	0	/	-57*	i
N/C(Cc1ccc([N+](=O)[O-])cc1)=N\OC(=O)Cc1ccccc1	/	4	1	/	1	i
O=C(O)CSc1c(-c2ccccc2)[nH]c2ccccc12	-1	70*	0	6	34	i
O=C(COC(=O)c1ccc(Cl)nc1)c1ccc2c(c1)OCCO2	-29	65*	0	-3	41	i
CC1(C)CCC[C@@]2(C)CC=C(C(=O)O)[C@@H]3C[C@]312	/	12	/	/	-4	/
Cc1cccc(NC(=S)NCC23C=CC(O2)C2C(=O)N(c4ccc(Cl)cc4)C(=O)C23)c1 (configuration not stated)	7	98*	0	4	68	i
c1ccc2c(Cn3ccnc3)cccc2c1	/	5	/	/	4	/
COc1ccc(/C=C2\CCc3ccccc3C2=O)cc1OC	-13	68*	0	/	30	i
SMILES	MDM2 E3 inh	HSF-1 act	Hsp70 act	Rad51 HR inh	HSF1 inhib	HSV augment
CS(=O)(=O)Nc1nc2ccccc2[nH]1	-3	-86	/	8	-82*	i
Cc1ccc(-n2nc3c(=O)n(CCCC(=O)N4CCC(C(N)=O)CC4)nc(C)c3c2C)cc1	/	-59	/	/	-52*	/
CC(C)NC(=O)COc1coc(CN2CCN(c3ccccc3)CC2)cc1=O	/	-63	/	/	-53*	/
O=C(Nc1ccccc1C(=O)N1CCCC1)c1ncoc1-c1cccc(Cl)c1	/	62*	/	/	22	/
CC(C)c1ccc(OCC(=O)N2CCCCCC2)c(Br)c1	-22	101*	0	3	61	i
Cc1cc(C)nc(NN=C(c2ccccc2)c2ccccc2)n1	5	-1	0	-2	-8	i
CC1Cc2ccccc2N1Cc1cccc([N+](=O)[O-])c1 (configuration not stated)	/	-4	/	/	-2	/
Cc1ccc(C)c2[nH]c(=O)c(CN(CC3CCCO3)S(=O)(=O)c3ccc4c(c3)OCCO4)cc12 (configuration not stated)	-18	14	0	3	4	i
O=S(=O)(c1ccc2c(c1)OCCCO2)N1CCNCC1	-14	-14	0	0	-9	i
COc1ccc(C)cc1NC(=O)CSc1nnc(COc2ccc(Cl)cc2)n1Cc1ccco1	-25	107*	0	-11	50	i
Cc1ccccc1Oc1cc(NC(=O)CCCn2nc(C)c([N+](=O)[O-])c2C)cc([N+](=O)[O-])c1	6	29	0	3	10	i
COc1cc(C(=O)Nc2cc(-c3cn4cccnc4n3)ccc2C)cc(OC)c1OC	-4	9	0	19	-2	i
CC(NC(=O)c1sc2ccccc2c1Cl)C1CCCO1 (configuration not stated)	-8	69*	0	7	23	i
CC1(c2cccc(Br)c2)NC(=O)NC1=O (configuration not stated)	/	-5	/	/	-3	/
COc1ccc(Cn2nnnc2CN2CCc3ccccc32)cc1	-14	-1	0	1	11	i
Cc1cccc(Nc2nnc(-c3ccc(N4CCOCC4)c([N+](=O)[O-])c3)c3ccccc23)c1	-12	-12	-1	-1	-14	i
COc1ccc(C2Nc3ccccc3C(=O)N2Cc2ccccc2)cc1COc1ccccn1 (configuration not stated)	-19	/	0	-3	/	i
COc1ccccc1NC(=O)CCCNC(=O)Cn1cnc2sc(C)c(C)c2c1=O	/	11	/	/	0	/
O=C(CCl)c1ccc2c(c1)CCN2C(=O)C1CCCCC1	22	71*	0	2	52	/
CCC(C)N(C(=O)COC(=O)c1ccc(=O)n(Cc2ccccc2)n1)C1CCS(=O)(=O)C1 (configuration not stated)	/	13	/	/	-3	/
c1cc2c(cc1C1CCCN1)OCCCO2 (configuration not stated)	-3	-77	0	3	-71*	i
Cc1ccc(NC(=O)c2ccc([N+](=O)[O-])o2)cc1C	-9	/	0	/	/	i
CN(C(=O)OC(C)(C)C)c1ccc(-c2nc3ccccc3s2)cc1	/	-94	/	0	-93*	i
Cc1ccc(/C=C/c2onc(C)c2S(=O)(=O)N2CCC(C(=O)NC(C)(C)C)CC2)cc1	/	2	/	/	8	/
COc1ccc(-c2cc(=O)oc3cc(OCC(=O)NCC4CCC(C(=O)O)CC4)ccc23)cc1 (configuration not stated)	/	-5	/	/	2	/

Assay outcomes from PubChem BioAssay.
